Reference: ChEMBL document CHEMBL1134692, “QSAR study on the contribution of log P and E(s) to the in vitro antiprotozoal activity of glutathione derivatives” (J Med Chem, 2001)

System: not listed separately
Experiment: Relative toxicity was evaluated as ED50 for KB cell line to that of ED50 for T.B. brucei
Format: organism-based
Conditions: trypanosoma brucei brucei, KB cells versus Trypanosoma brucei brucei; read-out: Relative toxicity; call rule not given here
Summary of the method: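 Ratio of ED50 against KB cells to ED50 against T. b. brucei bloodstream forms, each from the 3-day Alamar Blue assays.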

Structure (SMILES)	selectivity ratio
CC(C)CCC(C)OC(=O)CNC(=O)C(CSc1ccc([N+](=O)[O-])cc1[N+](=O)[O-])NC(=O)CCC(NC(=O)OCc1ccccc1)C(=O)OC(C)CCC(C)C (centres undefined)	> 9
CC(C)C(C)OC(=O)CNC(=O)C(CSc1ccc([N+](=O)[O-])cc1[N+](=O)[O-])NC(=O)CCC(NC(=O)OCc1ccccc1)C(=O)OC(C)C(C)C (centres undefined)	24
CCC(C)OC(=O)CNC(=O)C(CSc1ccc([N+](=O)[O-])cc1[N+](=O)[O-])NC(=O)CCC(NC(=O)OCc1ccccc1)C(=O)OC(C)CC (centres undefined)	150
CC(C)CC(C)OC(=O)CNC(=O)C(CSc1ccc([N+](=O)[O-])cc1[N+](=O)[O-])NC(=O)CCC(NC(=O)OCc1ccccc1)C(=O)OC(C)CC(C)C (centres undefined)	173
O=C(CCC(NC(=O)OCc1ccccc1)C(=O)OCCCCCl)NC(CSc1ccc([N+](=O)[O-])cc1[N+](=O)[O-])C(=O)NCC(=O)OCCCCCl (centres undefined)	0.12
CC(C)OC(=O)CNC(=O)C(CSc1ccc([N+](=O)[O-])cc1[N+](=O)[O-])NC(=O)CCC(NC(=O)OCc1ccccc1)C(=O)OC(C)C (centres undefined)	13.5

System: Trypanosoma brucei brucei
Experiment: Inhibitory activity against Trypanosoma brucei
Format: functional
Conditions: read-out: ED50 (the source's name)
Summary of the method: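 T. b. brucei S427 bloodstream trypomastigotes kept in HMI-18 with 20% heat-inactivated FCS at 37 °C, 5% CO2. Parasites at 2 × 10^5/mL were mixed 1:1 with compound, run in triplicate as a 3-fold dilution series from 30 μM top. Incubated 3 days at 37 °C; Alamar Blue read-out on day 3 gave ED50. Pentamidine positive control.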

EC50	Structure (SMILES)
34.8 µM	CC(C)CCC(C)OC(=O)CNC(=O)C(CSc1ccc([N+](=O)[O-])cc1[N+](=O)[O-])NC(=O)CCC(NC(=O)OCc1ccccc1)C(=O)OC(C)CCC(C)C (centres undefined)
6 µM	CC(C)C(C)OC(=O)CNC(=O)C(CSc1ccc([N+](=O)[O-])cc1[N+](=O)[O-])NC(=O)CCC(NC(=O)OCc1ccccc1)C(=O)OC(C)C(C)C (centres undefined)
2 µM	CCC(C)OC(=O)CNC(=O)C(CSc1ccc([N+](=O)[O-])cc1[N+](=O)[O-])NC(=O)CCC(NC(=O)OCc1ccccc1)C(=O)OC(C)CC (centres undefined)
0.25 µM	CC(C)CC(C)OC(=O)CNC(=O)C(CSc1ccc([N+](=O)[O-])cc1[N+](=O)[O-])NC(=O)CCC(NC(=O)OCc1ccccc1)C(=O)OC(C)CC(C)C (centres undefined)
3.05 µM	O=C(CCC(NC(=O)OCc1ccccc1)C(=O)OCCCCCl)NC(CSc1ccc([N+](=O)[O-])cc1[N+](=O)[O-])C(=O)NCC(=O)OCCCCCl (centres undefined)
20 µM	CC(C)OC(=O)CNC(=O)C(CSc1ccc([N+](=O)[O-])cc1[N+](=O)[O-])NC(=O)CCC(NC(=O)OCc1ccccc1)C(=O)OC(C)C (centres undefined)

System: Leishmania donovani
Experiment: Inhibitory activity against Leishmania donovani
Format: functional
Conditions: read-out: ED50 (the source's name)
Summary of the method: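 Starch-elicited peritoneal macrophages from female CD1 mice were plated at 4 × 10^4/well in RPMI-1640 with 10% HIFCS. After 24 h they were infected at 10:1 with L. donovani amastigotes (MHOM/ET/67/L82, hamster-passaged). Drug was given as a 3-fold dilution series in quadruplicate for 5 days. Activity was scored as the percentage of macrophages cleared of amastigotes. Sodium stibogluconate control.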

EC50	Structure (SMILES)
> 30 µM	CC(C)CCC(C)OC(=O)CNC(=O)C(CSc1ccc([N+](=O)[O-])cc1[N+](=O)[O-])NC(=O)CCC(NC(=O)OCc1ccccc1)C(=O)OC(C)CCC(C)C (centres undefined)
13.4 µM	CC(C)C(C)OC(=O)CNC(=O)C(CSc1ccc([N+](=O)[O-])cc1[N+](=O)[O-])NC(=O)CCC(NC(=O)OCc1ccccc1)C(=O)OC(C)C(C)C (centres undefined)
> 30 µM	CCC(C)OC(=O)CNC(=O)C(CSc1ccc([N+](=O)[O-])cc1[N+](=O)[O-])NC(=O)CCC(NC(=O)OCc1ccccc1)C(=O)OC(C)CC (centres undefined)
> 30 µM	CC(C)CC(C)OC(=O)CNC(=O)C(CSc1ccc([N+](=O)[O-])cc1[N+](=O)[O-])NC(=O)CCC(NC(=O)OCc1ccccc1)C(=O)OC(C)CC(C)C (centres undefined)
> 30 µM	O=C(CCC(NC(=O)OCc1ccccc1)C(=O)OCCCCCl)NC(CSc1ccc([N+](=O)[O-])cc1[N+](=O)[O-])C(=O)NCC(=O)OCCCCCl (centres undefined)
7.8 µM	CC(C)OC(=O)CNC(=O)C(CSc1ccc([N+](=O)[O-])cc1[N+](=O)[O-])NC(=O)CCC(NC(=O)OCc1ccccc1)C(=O)OC(C)C (centres undefined)

System: Trypanosoma cruzi
Experiment: Evaluated for its inhibitory activity against Trypanosoma cruzi
Format: functional
Conditions: read-out: ED50 (the source's name)
Summary of the method: (§1)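 Starch-elicited female CD1 mouse peritoneal macrophages (4 × 10^4/well, RPMI-1640, 10% HIFCS) were infected after 24 h at 5:1 with T. cruzi Y trypomastigotes derived from MDCK cultures. Drug was applied as a 3-fold dilution series in quadruplicate for 3 days. Activity was the percentage of macrophages cleared of amastigotes. Nifurtimox control.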

EC50	Structure (SMILES)
< 30 µM	CC(C)C(C)OC(=O)CNC(=O)C(CSc1ccc([N+](=O)[O-])cc1[N+](=O)[O-])NC(=O)CCC(NC(=O)OCc1ccccc1)C(=O)OC(C)C(C)C (centres undefined)
> 30 µM	CC(C)CC(C)OC(=O)CNC(=O)C(CSc1ccc([N+](=O)[O-])cc1[N+](=O)[O-])NC(=O)CCC(NC(=O)OCc1ccccc1)C(=O)OC(C)CC(C)C (centres undefined)
28 µM	O=C(CCC(NC(=O)OCc1ccccc1)C(=O)OCCCCCl)NC(CSc1ccc([N+](=O)[O-])cc1[N+](=O)[O-])C(=O)NCC(=O)OCCCCCl (centres undefined)

System: not listed separately
Experiment: Evaluated for its inhibitory activity against KB cells
Format: functional
Conditions: Homo sapiens, read-out: ED50 (the source's name)
Summary of the method: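 KB cells (human oral pharyngeal carcinoma) grown in RPMI with 10% calf foetal serum at 37 °C, 5% CO2 in humidified air. Exposed to compound for 3 days under the same conditions, then viability read by Alamar Blue assay; ED50 reported.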

EC50	Structure (SMILES)
> 300 µM	CC(C)CCC(C)OC(=O)CNC(=O)C(CSc1ccc([N+](=O)[O-])cc1[N+](=O)[O-])NC(=O)CCC(NC(=O)OCc1ccccc1)C(=O)OC(C)CCC(C)C (centres undefined)
245 µM	CC(C)C(C)OC(=O)CNC(=O)C(CSc1ccc([N+](=O)[O-])cc1[N+](=O)[O-])NC(=O)CCC(NC(=O)OCc1ccccc1)C(=O)OC(C)C(C)C (centres undefined)
> 300 µM	CCC(C)OC(=O)CNC(=O)C(CSc1ccc([N+](=O)[O-])cc1[N+](=O)[O-])NC(=O)CCC(NC(=O)OCc1ccccc1)C(=O)OC(C)CC (centres undefined)
43.2 µM	CC(C)CC(C)OC(=O)CNC(=O)C(CSc1ccc([N+](=O)[O-])cc1[N+](=O)[O-])NC(=O)CCC(NC(=O)OCc1ccccc1)C(=O)OC(C)CC(C)C (centres undefined)
0.38 µM	O=C(CCC(NC(=O)OCc1ccccc1)C(=O)OCCCCCl)NC(CSc1ccc([N+](=O)[O-])cc1[N+](=O)[O-])C(=O)NCC(=O)OCCCCCl (centres undefined)
269 µM	CC(C)OC(=O)CNC(=O)C(CSc1ccc([N+](=O)[O-])cc1[N+](=O)[O-])NC(=O)CCC(NC(=O)OCc1ccccc1)C(=O)OC(C)C (centres undefined)

System: not listed separately
Experiment: Partition coefficient (logP)
Format: physicochemical
Conditions: octanol/water

logP	Structure (SMILES)
7.71	CC(C)CCC(C)OC(=O)CNC(=O)C(CSc1ccc([N+](=O)[O-])cc1[N+](=O)[O-])NC(=O)CCC(NC(=O)OCc1ccccc1)C(=O)OC(C)CCC(C)C (centres undefined)
5.75	CC(C)C(C)OC(=O)CNC(=O)C(CSc1ccc([N+](=O)[O-])cc1[N+](=O)[O-])NC(=O)CCC(NC(=O)OCc1ccccc1)C(=O)OC(C)C(C)C (centres undefined)
4.91	CCC(C)OC(=O)CNC(=O)C(CSc1ccc([N+](=O)[O-])cc1[N+](=O)[O-])NC(=O)CCC(NC(=O)OCc1ccccc1)C(=O)OC(C)CC (centres undefined)
6.73	CC(C)CC(C)OC(=O)CNC(=O)C(CSc1ccc([N+](=O)[O-])cc1[N+](=O)[O-])NC(=O)CCC(NC(=O)OCc1ccccc1)C(=O)OC(C)CC(C)C (centres undefined)
5.56	O=C(CCC(NC(=O)OCc1ccccc1)C(=O)OCCCCCl)NC(CSc1ccc([N+](=O)[O-])cc1[N+](=O)[O-])C(=O)NCC(=O)OCCCCCl (centres undefined)
3.93	CC(C)OC(=O)CNC(=O)C(CSc1ccc([N+](=O)[O-])cc1[N+](=O)[O-])NC(=O)CCC(NC(=O)OCc1ccccc1)C(=O)OC(C)C (centres undefined)

System: Leishmania donovani
Experiment: (§2) Percent decrease in viable parasitesrelative to the control at 30 uM
Format: functional
Conditions: not given
Summary of the method: (§3)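 Single concentration of 30 μM in the intracellular amastigote macrophage assays. Inhibition is expressed as the percent decrease in viable parasites relative to untreated control.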

Structure (SMILES)	inhibition at 30 µM
CC(C)CCC(C)OC(=O)CNC(=O)C(CSc1ccc([N+](=O)[O-])cc1[N+](=O)[O-])NC(=O)CCC(NC(=O)OCc1ccccc1)C(=O)OC(C)CCC(C)C (centres undefined)	70%
CCC(C)OC(=O)CNC(=O)C(CSc1ccc([N+](=O)[O-])cc1[N+](=O)[O-])NC(=O)CCC(NC(=O)OCc1ccccc1)C(=O)OC(C)CC (centres undefined)	36%
CC(C)CC(C)OC(=O)CNC(=O)C(CSc1ccc([N+](=O)[O-])cc1[N+](=O)[O-])NC(=O)CCC(NC(=O)OCc1ccccc1)C(=O)OC(C)CC(C)C (centres undefined)	8%

System: Trypanosoma cruzi
Experiment: as §2
Format: functional
Conditions: not given
Summary of the method: as §3

Structure (SMILES)	inhibition at 30 µM
CC(C)C(C)OC(=O)CNC(=O)C(CSc1ccc([N+](=O)[O-])cc1[N+](=O)[O-])NC(=O)CCC(NC(=O)OCc1ccccc1)C(=O)OC(C)C(C)C (centres undefined)	64%
CC(C)CC(C)OC(=O)CNC(=O)C(CSc1ccc([N+](=O)[O-])cc1[N+](=O)[O-])NC(=O)CCC(NC(=O)OCc1ccccc1)C(=O)OC(C)CC(C)C (centres undefined)	31%

System: Trypanosoma cruzi
Experiment: Evaluated for its inhibitory activity against Trypanosoma cruzi; NA= not active at 30 umol
Format: functional, organism-based
Conditions: not given
Summary of the method: as §1

Structure (SMILES)	Activity against T. cruzi
CC(C)OC(=O)CNC(=O)C(CSc1ccc([N+](=O)[O-])cc1[N+](=O)[O-])NC(=O)CCC(NC(=O)OCc1ccccc1)C(=O)OC(C)C (centres undefined)	not active at 30 umol
